This passage reports Activity results from ChEMBL document CHEMBL4145633, “Linfuranones B and C, Furanone-Containing Polyketides from a Plant-Associated Sphaerimonospora mesophila” (2018).

Experiment [1] can be described thus: Induction of preadipocyte differentiation into matured adipocyte in mouse ST-13 cells at 40 uM incubated for 2 to 8 days followed by compound wash out measured on day 12 by oil red O staining based phase contrast microscopy relative to control. It is filed as functional. A digest of the protocol:
(§1)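 Mouse ST-13 preadipocytes were seeded on day 1 at 1 × 10^4 cells/mL in DME/F-12 with 10% FBS and penicillin/streptomycin, at 37 °C under 5% CO2. Medium containing compound, or 20 nM rosiglitazone as positive control, was renewed on days 2, 5 and 8. On day 12 cells were formalin-fixed, rinsed in 60% 2-propanol, stained with 0.24% Oil Red O and imaged by phase-contrast microscopy at 100×.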

Another experiment has as its system Candida albicans. Description: […] activity against Candida albicans at 25 ug/ml. The class given is functional, organism-based.
Another experiment deals with Escherichia coli. Description: Antibacterial activity against Escherichia coli at 25 ug/ml. The class given is functional, organism-based.
Experiment [2] is described as follows: Induction of preadipocyte differentiation into matured adipocyte in mouse ST-13 cells at 20 uM incubated for 2 to 8 days followed by compound wash out measured on day 12 by oil red O staining based phase contrast microscopy relative to control. The class given is functional. A digest of the protocol: as §1
Another experiment has as its system Micrococcus luteus. Description: Antibacterial activity against Micrococcus luteus at 25 ug/ml. It is filed as functional, organism-based.

Activity calls are given as the source filed them. The calls are words filed in the database; no cut-off is given here.

For `CCCCC(=O)[C@H](C)/C=C(\C)[C@H](O)[C@H](C)/C=C/C=C/CC[C@@H](O)CC1=C(C)C(=O)C(C)(O)O1` (stereo partly specified), the Activity in experiment [1] is on record as 73%; in experiment [2] it was 45%. Moreover, the outcome in the experiment with Candida albicans, with Escherichia coli and in the experiment on Micrococcus luteus was inactive.
On to `CCCCC(=O)O[C@H](C)/C=C(\C)[C@H](O)[C@H](C)/C=C/C=C/CC[C@@H](O)CC1=C(C)C(=O)C(C)(O)O1` (stereo partly specified), for which the Activity in experiment [1] is reported as 33%; in experiment [2], 22%. The outcome in the experiment with Candida albicans, in the experiment on Escherichia coli and with Micrococcus luteus was inactive.
Turning to `CC1=C(C[C@H](O)CC/C=C/C=C/[C@@H](C)[C@@H](O)/C(C)=C/[C@@H](C)O)OC(C)(O)C1=O` (stereo partly specified), in experiment [2], the Activity is 9%.
